Calls of active or inactive are those of the source. The calls are words filed in the database; no cut-off is given here.
Key:
Type in all cases: protein assay
[1] = biological target: T1, Acetolactate synthase (Zea mays) (UniProt Q41768+Q41769); assay: Inhibition of in vitro ALS activity in first leaf of the plant grew out Zea mays (maize) seedlings measured at 520 OD/ mg of protein/hr at 800 ug/L at 37 degC
How it was run: (§1)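 Maize seedlings were treated in vivo, once the first leaf emerged, with herbicide in distilled water at 0, 100, 200, 400 and 800 μg L-1. Uppermost-expanded leaves were harvested 24 h later. ALS was extracted, precipitated with 50% (NH4)2SO4 at 4 °C, and assayed with 30 mM pyruvate, TPP and FAD at pH 7 for 1 h at 37 °C. Acetoin was read at A520 and normalised to Coomassie protein.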

[2] = biological target: T1, Acetolactate synthase (Zea mays); assay: Inhibition of in vitro ALS activity in first leaf of the plant grew out Zea mays (maize) seedlings measured at 520 OD/ mg of protein/hr at 400 ug/L at 37 degC; how it was run: as §1
[3] = biological target: T1, Acetolactate synthase (Zea mays); assay: Inhibition of in vitro ALS activity in first leaf of the plant grew out Zea mays (maize) seedlings measured at 520 OD/ mg of protein/hr at 200 ug/L at 37 degC; how it was run: as §1
[4] = biological target: T1, Acetolactate synthase (Zea mays); assay: Inhibition of in vitro ALS activity of Zea mays (maize) at 25 mg/L at 37 degC
How it was run: (§2)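 ALS came from uppermost-expanded leaves of 5-day maize seedlings, using a 50% (NH4)2SO4 pellet. Inhibitor was dried from acetone in the tubes at 0, 0.04, 0.2, 1, 5 and 25 mg L-1. The assay used 30 mM pyruvate, 1 mM MgCl2, 1 mM TPP, 20 μM FAD and 50 mM K-phosphate at pH 7, run for 1 h at 37 °C. It was stopped with H2SO4, decarboxylated for 15 min at 60 °C, developed with creatine/α-naphthol, and read at A520.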

[5] = biological target: T1, Acetolactate synthase (Zea mays); assay: Inhibition of in vitro ALS activity in first leaf of the plant grew out Zea mays (maize) seedlings measured at 520 OD/ mg of protein/hr at 100 ug/L at 37 degC; how it was run: as §1
[6] = biological target: T1, Acetolactate synthase (Zea mays); assay: Inhibition of in vitro ALS activity of Zea mays (maize) at 200 ug/L at 37 degC; how it was run: as §2

T1 sequence (Q41768 whole entry, looked up): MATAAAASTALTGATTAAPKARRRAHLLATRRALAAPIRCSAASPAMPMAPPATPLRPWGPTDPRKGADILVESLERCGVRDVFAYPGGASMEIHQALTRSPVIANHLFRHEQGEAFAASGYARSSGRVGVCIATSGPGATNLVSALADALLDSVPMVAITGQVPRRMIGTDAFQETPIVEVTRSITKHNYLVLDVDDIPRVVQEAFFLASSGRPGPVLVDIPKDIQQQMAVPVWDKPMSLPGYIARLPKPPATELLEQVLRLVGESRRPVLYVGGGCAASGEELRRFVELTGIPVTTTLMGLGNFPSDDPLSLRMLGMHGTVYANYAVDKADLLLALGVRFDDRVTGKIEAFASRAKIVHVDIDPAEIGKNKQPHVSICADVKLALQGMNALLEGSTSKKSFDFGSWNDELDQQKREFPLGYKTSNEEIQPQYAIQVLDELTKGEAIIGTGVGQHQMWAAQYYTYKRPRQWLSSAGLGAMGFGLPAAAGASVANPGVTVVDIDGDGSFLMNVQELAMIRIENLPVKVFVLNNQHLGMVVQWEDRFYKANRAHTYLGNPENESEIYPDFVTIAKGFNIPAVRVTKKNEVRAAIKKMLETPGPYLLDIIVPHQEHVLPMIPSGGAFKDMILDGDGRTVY
T1 sequence (Q41769 whole entry, looked up): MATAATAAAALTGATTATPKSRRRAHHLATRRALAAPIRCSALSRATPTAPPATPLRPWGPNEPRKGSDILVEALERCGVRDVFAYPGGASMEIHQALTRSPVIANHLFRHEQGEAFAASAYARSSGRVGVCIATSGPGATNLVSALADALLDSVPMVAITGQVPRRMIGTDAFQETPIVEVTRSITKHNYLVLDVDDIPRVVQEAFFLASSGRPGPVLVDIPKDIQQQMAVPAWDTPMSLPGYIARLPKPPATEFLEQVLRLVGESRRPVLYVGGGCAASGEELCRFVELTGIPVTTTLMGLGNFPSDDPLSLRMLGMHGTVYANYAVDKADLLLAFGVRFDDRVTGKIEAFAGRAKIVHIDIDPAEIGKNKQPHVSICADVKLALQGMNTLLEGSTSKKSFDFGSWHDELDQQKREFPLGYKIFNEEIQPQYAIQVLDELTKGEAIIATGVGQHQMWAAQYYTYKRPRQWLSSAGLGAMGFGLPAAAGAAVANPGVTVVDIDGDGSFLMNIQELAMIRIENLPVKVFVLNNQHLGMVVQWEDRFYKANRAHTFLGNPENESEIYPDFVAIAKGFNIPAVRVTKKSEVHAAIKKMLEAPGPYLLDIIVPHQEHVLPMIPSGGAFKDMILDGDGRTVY

| SMILES | OD [1] | OD [2] | OD [3] | inhibition [4] | OD [5] | inhibition [6] |
| --- | --- | --- | --- | --- | --- | --- |
| CCc1cnc(C2=N[C@@](C)(C(C)C)C(=O)N2)c(C(=O)O)c1 | 2.06 h⁻¹ | 3.18 h⁻¹ | 6.34 h⁻¹ | Active | 7.96 h⁻¹ | 3.8% |
| CCc1cnc(C2=N[C@](C)(C(C)C)C(=O)N2)c(C(=O)O)c1 | 0.97 h⁻¹ | 1.56 h⁻¹ | 3.39 h⁻¹ | Active | 7.14 h⁻¹ | 28.9% |
| CCc1cnc(C2=NC(C)(C(C)C)C(=O)N2)c(C(=O)O)c1 (racemic) | 1.9 h⁻¹ | 2.26 h⁻¹ | 4.41 h⁻¹ | Active | 7.6 h⁻¹ | 19.8% |
